Data: ChEMBL document CHEMBL5154731, “Synthetic methodology-enabled discovery of a tunable indole template for COX-1 inhibition and anti-cancer activity” (Bioorg Med Chem, 2022)
Calls of active or inactive are those of the source. No cut-off for these calls is given here.

Columns and labels:
[1] = target: T1, Prostaglandin G/H synthase 1 (Ovis aries) (UniProt P05979); assay: Inhibition of full-length ovine COX-1 at 5 uM using arachidonic acid as substrate preincubated for 5 mins followed by substrate addition and measured after 2 mins by colorimetry relative to control; details: time 7.0 min
T1 sequence (whole entry): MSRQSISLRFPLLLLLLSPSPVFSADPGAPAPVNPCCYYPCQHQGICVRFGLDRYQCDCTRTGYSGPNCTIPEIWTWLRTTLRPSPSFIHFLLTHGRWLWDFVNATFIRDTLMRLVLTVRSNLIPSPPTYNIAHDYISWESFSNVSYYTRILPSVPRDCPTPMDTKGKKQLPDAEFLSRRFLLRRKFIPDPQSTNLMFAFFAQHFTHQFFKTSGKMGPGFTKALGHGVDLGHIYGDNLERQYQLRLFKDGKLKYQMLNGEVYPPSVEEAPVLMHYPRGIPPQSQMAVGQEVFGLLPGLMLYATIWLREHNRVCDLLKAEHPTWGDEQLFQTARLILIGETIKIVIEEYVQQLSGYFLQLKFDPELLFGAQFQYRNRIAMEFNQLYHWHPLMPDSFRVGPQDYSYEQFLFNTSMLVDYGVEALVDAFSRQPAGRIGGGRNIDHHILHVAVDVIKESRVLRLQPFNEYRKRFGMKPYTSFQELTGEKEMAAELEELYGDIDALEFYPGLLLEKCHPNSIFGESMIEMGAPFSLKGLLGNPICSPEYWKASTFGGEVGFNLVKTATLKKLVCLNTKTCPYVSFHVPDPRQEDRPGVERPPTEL

[2] = target: T1, Prostaglandin G/H synthase 1 (Ovis aries); assay: Inhibition of full-length ovine COX-1 at 50 uM using arachidonic acid as substrate preincubated for 5 mins followed by substrate addition and measured after 2 mins by colorimetry relative to control; details: time 7.0 min
Vero = assay: Cytotoxicity against African green monkey Vero cells assessed as reduction in cell viability at 2.5 to 500 uM measured after 72 hrs by MTS assay; format: toxicity, cell-based; details: chlorocebus sabaeus, dose 2.5-500 µM
Method in brief: (§1)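 Cells seeded at 2000 to 4500/well on day 1. Next day, treated 72 h with drug at 2.5 to 500 μM from a 1% DMSO solution in medium (DMSO control), each in triplicate. All with 10% FBS. MTS reagent added for 2.5–3 h at 37 °C, absorbance at 490 nm; eight points averaged per concentration.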

HepG2 [3] = assay: Induction of apoptosis in human HepG2 cells assessed as increase in cleaved caspase-3 level at 75 uM measured after 20 hrs by Western blot analysis; format: functional, cell-based
Method in brief: (§2)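 Hep-G2 (1 × 10^6/well) plated 48 h before treatment, then exposed 20 h to 0.1% DMSO solutions of compound (DMSO control). Cells washed in PBS and lysed in RIPA; 20–40 μg protein run on 4–20% gel at 150 V for 65 min, transferred to PVDF, blocked in 5% BSA. Probed overnight for cleaved and pro-caspase, Bcl-xL, Bcl-2, Bax and actin, then IRDye secondaries 1 h, with fluorescence quantification.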

HepG2 [4] = assay: Cell cycle arrest in human HepG2 cells assessed as increase in cell accumulation at G1/G0 phase at 100 uM measured after 24 to 48 hrs by propidium iodide staining based FACS analysis; format: functional; details: time 24-48 hrs
Method in brief: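 Hep-G2 grown to 70% confluence in 10-cm dishes, treated in 0.1% DMSO medium for 24 or 48 h (0.1% DMSO control). Floating and trypsinized cells pooled, washed in PBS, fixed overnight at –20 °C in 70% ethanol, then 200 μg/mL RNase A for 30 min and 100 μg/mL propidium iodide for 30 min at room temperature. DNA content read by flow cytometry; two independent experiments in duplicate.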

HepG2 [5] = assay: Cytotoxicity against human HepG2 cells assessed as reduction in cell viability measured after 72 hrs by MTS assay; format: functional, cell-based; details: HepG2, 72 h; method in brief: as §1
A549 = assay: Cytotoxicity against human A549 cells assessed as reduction in cell viability measured after 72 hrs by MTS assay; format: functional, cell-based; details: A549, 72 h; method in brief: as §1
[6] = Cytotoxicity against African green monkey Vero cells assessed as reduction in cell viability measured after 72 hrs by MTS assay; format: toxicity, cell-based; details: African green monkey (Chlorocebus sabaeus); method in brief: as §1
MDA-MB-231 = assay: Cytotoxicity against human MDA-MB-231 cells assessed as reduction in cell viability measured after 72 hrs by MTS assay; format: functional, cell-based; details: MDA-MB-231, 72 h; method in brief: as §1
MCF7 = assay: Cytotoxicity against human MCF7 cells assessed as reduction in cell viability measured after 72 hrs by MTS assay; format: functional, cell-based; details: MCF7, 72 h; method in brief: as §1
DU-145 = assay: Cytotoxicity against human DU-145 cells assessed as reduction in cell viability measured after 72 hrs by MTS assay; format: functional, cell-based; details: DU-145, 72 h; method in brief: as §1
LNCaP = assay: Cytotoxicity against human LNCaP cells over expressing androgen receptor F876L mutant assessed as reduction in cell viability measured after 72 hrs by MTS assay; format: functional, cell-based; method in brief: as §1
HeLa = assay: Cytotoxicity against human HeLa cells assessed as reduction in cell viability measured after 72 hrs by MTS assay; format: functional, cell-based; method in brief: as §1
HepG2 [7] = assay: Induction of apoptosis in human HepG2 cells assessed as decrease in Bcl-2 expression at 75 uM measured after 20 hrs by Western blot analysis; format: functional, cell-based; method in brief: as §2
HepG2 [8] = assay: Induction of apoptosis in human HepG2 cells assessed as down regulation of Bcl-xl expression at 75 uM measured after 20 hrs by Western blot analysis; format: functional, cell-based; method in brief: as §2
HepG2 [9] = assay: Induction of apoptosis in human HepG2 cells assessed as up regulation of Bax expression at 75 uM measured after 20 hrs by Western blot analysis; format: functional, cell-based; method in brief: as §2
HepG2 [10] = assay: Induction of apoptosis in human HepG2 cells assessed as increase in ratio of Bax/Bcl-2 expression at 75 uM measured after 20 hrs by Western blot analysis; format: functional, cell-based; method in brief: as §2
HepG2 [11] = assay: Down regulation of AR expression in human HepG2 cells at 75 uM measured after 20 hrs by Western blot analysis; format: functional, cell-based
[12] = target: T2, Prostaglandin G/H synthase 1 (Ovis aries, UniProt P05979); assay: Inhibition of full-length ovine COX-1 using arachidonic acid as substrate preincubated for 5 mins followed by substrate addition and measured after 2 mins by colorimetry
T2 sequence (P05979 whole entry): T1 sequence (whole entry)

SMILES	inhibition [1]	inhibition [2]	Activity (Vero)	IC50 (HepG2 [5])	IC50 (A549)	IC50 at 72 h [6]	IC50 (MDA-MB-231)	IC50 (MCF7)	IC50 (DU-145)	IC50 (LNCaP)	IC50 (HeLa)	further results
COc1ccc2c(Cc3cn(C)c4c(C(=O)NCC(F)(F)F)c(OC)ccc34)cn(C)c2c1C(=O)NCC(F)(F)F	< 20%	< 20%	Non-Toxic	–	–	–	–	–	–	–	–	–
Cc1ccc(-c2cc(C(F)(F)F)nn2-c2ccc(S(N)(=O)=O)cc2)cc1 [CELECOXIB]	–	–	–	58.2 µM	57.9 µM	60.6 µM	69.6 µM	64.2 µM	59.3 µM	16.4 µM	58.2 µM	Activity (HepG2 [3]): Active; Activity (HepG2 [4]): Active; Activity (HepG2 [7]): Active; Activity (HepG2 [8]): Active; Activity (HepG2 [9]): Active; Activity (HepG2 [10]): Active; Activity (HepG2 [11]): Active
COc1ccc2c(Cc3cn(C)c4c(C(=O)OCC(F)(F)F)c(OC)ccc34)cn(C)c2c1C(=O)OCC(F)(F)F	< 20%	22.9%	Non-Toxic	–	–	–	–	–	–	–	–	–
COc1ccc2c(C(=O)O)cn(C)c2c1C(=O)OCC(F)(F)F	–	–	Non-Toxic	–	–	–	–	–	–	–	–	–
COc1ccc2c(CO)cn(C)c2c1C(=O)NCC(F)(F)F	< 20%	< 20%	–	58.2 µM	164 µM	229 µM	253 µM	273 µM	144 µM	99 µM	110 µM	IC50 [12]: 85.8 µM
